Measured values: ChEMBL document CHEMBL1629527, “In vitro antifungal activities of bis(alkylpyridinium)alkane compounds against pathogenic yeasts and molds” (Antimicrob Agents Chemother, 2010)

Legend:
Candida albicans [1] = assay: Antifungal activity against Candida albicans after 48 to 72 hrs; format: functional
In short: (§1)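 MFC: after the MIC read, 30-μl aliquots from each well without visible growth were plated onto Sabouraud dextrose agar and incubated at 35°C. Reading was at 48–72 h for yeasts and up to 7 days for molds. MFC was the lowest concentration with no colonies.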

Nakaseomyces glabratus [2] = assay: Antifungal activity against Candida glabrata after 48 to 72 hrs; format: functional; in short: as §1
Candida parapsilosis [3] = assay: Antifungal activity against Candida parapsilosis after 48 to 72 hrs; format: functional; in short: as §1
Pichia kudriavzevii [4] = assay: Antifungal activity against Candida krusei after 48 to 72 hrs; format: functional; in short: as §1
Candida dubliniensis [5] = assay: Antifungal activity against Candida dubliniensis after 48 to 72 hrs; format: functional; in short: as §1
[6] = tested on: Meyerozyma guilliermondii; assay: Antifungal activity against Candida guilliermondii after 48 to 72 hrs; format: functional; in short: as §1
Clavispora lusitaniae = assay: Antifungal activity against Candida lusitaniae after 48 to 72 hrs; format: functional; in short: as §1
Cryptococcus neoformans [7] = assay: Antifungal activity against Cryptococcus neoformans after 48 to 72 hrs; format: functional; in short: as §1
[8] = Toxicity against human erythrocytes assessed as hemolysis; format: cell-based, Erythrocyte
Candida tropicalis = assay: Antifungal activity against Candida tropicalis after 24 to 72 hrs by broth microdilution method; format: functional
In short: (§2)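 Broth microdilution MIC per CLSI M27-A3 (yeasts) or M38-A2 (molds). RPMI 1640 with L-glutamine, without bicarbonate, buffered to pH 7.0 with 0.165 M MOPS. Final test range for the compounds was 0.175–87.5 μM. Incubation at 35°C with visual reading at 24–72 h. MIC was the lowest concentration giving 100% inhibition versus the growth control (azoles 50% or 100%, by organism). Each isolate was run in duplicate in two independent experiments.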

Candida parapsilosis [9] = assay: Antifungal activity against Candida parapsilosis after 24 to 72 hrs by broth microdilution method; format: functional; details: Lodderomyces parapsilosis; in short: as §2
Pichia kudriavzevii [10] = assay: Antifungal activity against Candida krusei after 24 to 72 hrs by broth microdilution method; format: functional; in short: as §2
Candida dubliniensis [11] = assay: Antifungal activity against Candida dubliniensis after 24 to 72 hrs by broth microdilution method; format: functional; in short: as §2
[12] = tested on: Meyerozyma guilliermondii; assay: Antifungal activity against Candida guilliermondii after 24 to 72 hrs by broth microdilution method; format: functional; in short: as §2
Cryptococcus neoformans [13] = assay: Antifungal activity against Cryptococcus neoformans 05-202523 after 48 to 72 hrs; format: functional; in short: as §1
Aspergillus flavus [14] = assay: Antifungal activity against Aspergillus flavus ATCC 204304 after 48 to 72 hrs; format: functional; in short: as §1
Exophiala spinifera = assay: Antifungal activity against Exophiala spinifera 03-200803 after 24 to 72 hrs by broth microdilution method; format: functional
In short: (§3)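 Mold isolates subcultured on potato dextrose agar, then tested by CLSI M38-A2 broth microdilution in RPMI 1640 (L-glutamine, no bicarbonate) buffered to pH 7.0 with 0.165 M MOPS. Compounds were dissolved in water and tested at a final 0.175–87.5 μM. Plates were incubated at 35°C. MIC was read visually as the lowest concentration giving 100% inhibition versus the growth control. Each isolate was run in duplicate in two independent experiments.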

Fusarium solani = assay: Antifungal activity against Fusarium solani 04-203102 after 24 to 72 hrs by broth microdilution method; format: functional; in short: as §3
[15] = Antifungal activity against Paecilomyces lilacinus 05-200601 after 24 to 72 hrs by broth microdilution method; format: functional; details: Purpureocillium lilacinum; in short: as §3
Rhizopus arrhizus = assay: Antifungal activity against Rhizopus oryzae 05-203111 after 24 to 72 hrs by broth microdilution method; format: functional; in short: as §3
Aspergillus flavus [16] = assay: Antifungal activity against Aspergillus flavus ATCC 204304 after 24 to 72 hrs by broth microdilution method; format: functional; in short: as §2
Aspergillus terreus = assay: Antifungal activity against Aspergillus terreus 05-202844 after 24 to 72 hrs by broth microdilution method; format: functional; in short: as §2
Lomentospora prolificans = assay: Antifungal activity against Scedosporium prolificans 05-203060 after 24 to 72 hrs by broth microdilution method; format: functional; in short: as §3
Scedosporium apiospermum = assay: Antifungal activity against Scedosporium apiospermum 05-203100 after 24 to 72 hrs by broth microdilution method; format: functional; in short: as §3
[17] = tested on: Cunninghamella bertholletiae; assay: Antifungal activity against Cunninghamella bertholletiae 99-12187 after 24 to 72 hrs by broth microdilution method; format: functional; in short: as §2
Lichtheimia corymbifera = assay: Antifungal activity against Absidia corymbifera 04-200170 after 24 to 72 hrs by broth microdilution method; format: functional; in short: as §2
Aspergillus fumigatus = assay: Antifungal activity against Aspergillus fumigatus ATCC 204305 after 24 to 72 hrs by broth microdilution method; format: functional; in short: as §2
[18] = tested on: Cryptococcus gattii species complex; assay: Antifungal activity against Cryptococcus gattii 05-200122 after 24 to 72 hrs by broth microdilution method; format: functional, Cryptococcus bacillisporus; in short: as §2
Cryptococcus neoformans [19] = assay: Antifungal activity against Cryptococcus neoformans 05-202523 after 24 to 72 hrs by broth microdilution method; format: functional; in short: as §2
Cryptococcus neoformans [20] = assay: Antifungal activity against Cryptococcus neoformans ATCC 90112 after 24 to 72 hrs by broth microdilution method; format: functional; in short: as §2
Nakaseomyces glabratus [21] = assay: Antifungal activity against Candida glabrata 04-202345 after 24 to 72 hrs by broth microdilution method; format: functional; in short: as §2
Candida parapsilosis [22] = assay: Antifungal activity against Candida parapsilosis 04-202398 after 24 to 72 hrs by broth microdilution method; format: functional; details: Lodderomyces parapsilosis; in short: as §2
Pichia kudriavzevii [23] = assay: Antifungal activity against Candida krusei 04-202328 after 24 to 72 hrs by broth microdilution method; format: functional; in short: as §2
Candida parapsilosis [24] = assay: Antifungal activity against Candida parapsilosis ATCC 22019 after 24 to 72 hrs by broth microdilution method; format: functional; details: Lodderomyces parapsilosis; in short: as §2
Pichia kudriavzevii [25] = assay: Antifungal activity against Candida krusei ATCC 6258 after 24 to 72 hrs by broth microdilution method; format: functional; in short: as §2
Candida albicans [26] = assay: Antifungal activity against Candida albicans ATCC 10231 after 24 to 72 hrs by broth microdilution method; format: functional; in short: as §2
Candida albicans [27] = assay: Antifungal activity against Candida albicans ATCC 90028 after 24 to 72 hrs by broth microdilution method; format: functional; in short: as §2
[28] = Antifungal activity against Exophiala jeanselmei 03-200268 after 24 to 72 hrs by broth microdilution method; format: functional; in short: as §2

MIC (Candida tropicalis): 1.18 µg/mL
MIC50 (Candida tropicalis): 1.56 µg/mL
MIC90 (Candida tropicalis): 1.56 µg/mL
MIC (Candida parapsilosis [9]): 28.6 µg/mL
MIC50 (Candida parapsilosis [9]): 24.9 µg/mL
MIC90 (Candida parapsilosis [9]): 49.5 µg/mL
MIC (Pichia kudriavzevii [10]): 1.36 µg/mL
MIC50 (Pichia kudriavzevii [10]): 1.56 µg/mL
MIC90 (Pichia kudriavzevii [10]): 1.56 µg/mL
MIC (Candida dubliniensis [11]): 0.739 µg/mL
MIC50 (Candida dubliniensis [11]): 0.79 µg/mL
MIC90 (Candida dubliniensis [11]): 0.79 µg/mL
MIC [12]: 0.789 µg/mL
MIC50 [12]: 0.79 µg/mL
MIC90 [12]: 1.56 µg/mL
MIC (Exophiala spinifera): 1.58 µg/mL
MIC (Fusarium solani): 12.7 µg/mL
MIC [15]: 50.7 µg/mL
MIC (Rhizopus arrhizus): 0.79 µg/mL
MIC (Aspergillus flavus [16]): 12.7 µg/mL
MIC (Aspergillus terreus): 0.79 µg/mL
MIC (Lomentospora prolificans): 25.3 µg/mL
MIC (Scedosporium apiospermum): 50.7 µg/mL
MIC [17]: 12.7 µg/mL
MIC (Lichtheimia corymbifera): 50.7 µg/mL
MIC (Aspergillus fumigatus): 12.7 µg/mL
MIC [18]: 0.79 µg/mL
MIC (Cryptococcus neoformans [19]): 6.3 µg/mL
MIC (Cryptococcus neoformans [20]): 0.79 µg/mL
MIC (Nakaseomyces glabratus [21]): 0.79 µg/mL
MIC (Candida parapsilosis [22]): 25.3 µg/mL
MIC (Pichia kudriavzevii [23]): 3.2 µg/mL
MIC (Candida parapsilosis [24]): 0.79 µg/mL
MIC (Pichia kudriavzevii [25]): 3.2 µg/mL
MIC (Candida albicans [26]): 0.79 µg/mL
MIC (Candida albicans [27]): 0.79 µg/mL
MIC [28]: 0.79 µg/mL
SMILES: CCCCCCc1cc[n+](CCCCCCCCCCCC[n+]2ccc(CCCCCC)cc2)cc1.[Cl-].[Cl-]
MFC50 (Candida albicans [1]): 1.56 µg/mL
MFC90 (Candida albicans [1]): 1.56 µg/mL
MFC (Candida albicans [1]; Candida albicans): 1.56 µg/mL
MFC50 (Nakaseomyces glabratus [2]): 1.56 µg/mL
MFC90 (Nakaseomyces glabratus [2]): 1.56 µg/mL
MFC (Nakaseomyces glabratus [2]; Nakaseomyces glabratus): 0.39 µg/mL
MFC50 (Candida parapsilosis [3]): 49.5 µg/mL
MFC90 (Candida parapsilosis [3]): 49.5 µg/mL
MFC (Candida parapsilosis [3]; Lodderomyces parapsilosis): 24.9 µg/mL
MFC50 (Pichia kudriavzevii [4]): 1.56 µg/mL
MFC90 (Pichia kudriavzevii [4]): 3.11 µg/mL
MFC (Pichia kudriavzevii [4]; Pichia kudriavzevii): 0.79 µg/mL
MFC50 (Candida dubliniensis [5]): 0.79 µg/mL
MFC90 (Candida dubliniensis [5]): 0.79 µg/mL
MFC (Candida dubliniensis [5]; Candida dubliniensis): 0.79 µg/mL
MFC50 [6]: 0.79 µg/mL
MFC90 [6]: 1.56 µg/mL
MFC ([6]; Meyerozyma guilliermondii): 0.39 µg/mL
MFC50 (Clavispora lusitaniae): 0.79 µg/mL
MFC90 (Clavispora lusitaniae): 6.22 µg/mL
MFC (Clavispora lusitaniae; Clavispora lusitaniae): 0.79 µg/mL
MFC50 (Cryptococcus neoformans [7]): 0.79 µg/mL
MFC90 (Cryptococcus neoformans [7]): 12.45 µg/mL
MFC (Cryptococcus neoformans [7]; Cryptococcus neoformans): 0.79 µg/mL
HC50 [8]: > 129 µM
IC50 [8]: > 48 µM
MFC (Cryptococcus neoformans [13]): 25.3 µg/mL
MFC (Aspergillus flavus [14]): 25.3 µg/mL
